The source of these data is ChEMBL document CHEMBL1123795, “Inhibitors of dopamine beta-hydroxylase. 3. Some 1-(pyridylmethyl)imidazole-2-thiones” (J Med Chem, 1987).

The target of assay [1] is T1, Dopamine beta-hydroxylase (Rattus norvegicus, UniProt Q05754).
T1 sequence (Q05754 whole entry): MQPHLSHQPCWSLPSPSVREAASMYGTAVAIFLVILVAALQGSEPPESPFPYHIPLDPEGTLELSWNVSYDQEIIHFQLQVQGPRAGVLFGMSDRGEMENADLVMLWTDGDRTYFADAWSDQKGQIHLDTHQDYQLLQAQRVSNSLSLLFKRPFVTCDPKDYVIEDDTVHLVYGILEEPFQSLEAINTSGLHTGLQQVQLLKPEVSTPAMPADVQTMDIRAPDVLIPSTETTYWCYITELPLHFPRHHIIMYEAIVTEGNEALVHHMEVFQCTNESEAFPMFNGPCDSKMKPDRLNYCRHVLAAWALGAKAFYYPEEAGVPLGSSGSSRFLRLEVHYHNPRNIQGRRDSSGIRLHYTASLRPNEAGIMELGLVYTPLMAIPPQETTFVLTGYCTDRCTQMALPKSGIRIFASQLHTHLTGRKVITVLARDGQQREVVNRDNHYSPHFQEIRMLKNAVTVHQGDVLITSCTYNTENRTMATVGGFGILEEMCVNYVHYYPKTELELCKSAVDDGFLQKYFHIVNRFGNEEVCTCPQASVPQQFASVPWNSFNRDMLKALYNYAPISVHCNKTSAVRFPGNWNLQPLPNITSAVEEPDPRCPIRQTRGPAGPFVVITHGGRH
In words: Inhibition of Dopamine beta hydroxylase in spontaneously hypertensive rats; Value range from 8.9-13.

Assay [2] has as its target T2, Dopamine beta-hydroxylase (Rattus norvegicus) (UniProt Q05754).
T2 sequence (whole entry): T1 sequence (Q05754 whole entry)
As to the kind of experiment: Inhibition of Dopamine beta hydroxylase in spontaneously hypertensive rats at a concentration of 10e-4. Put shortly:
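The DBH assay was run in vitro, with percent inhibition of product formation versus control measured at 10⁻⁴ M compound.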

Assay [3] has as its system Rattus norvegicus. In words: Antihypertensive activity was determined by decrease in blood pressure response in spontaneously hypertensive rat was determined after intraperitoneal administration at a dose of 50 mg/kg. Format: functional. Put shortly:
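SHR received a single 50 mg/kg ip dose given as a solution in 20% DMF. Blood pressure was read 2 h after dosing, and the reduction (±SEM) was expressed relative to vehicle-dosed control animals.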

Assay [4] deals with Rattus norvegicus. In words: Percent increase in DA/NE ratio was determined from assay of DA and NE in the mesenteric artery of spontaneously hypertensive rat after two doses for 50 mg/kg peroral administration. Type of assay: functional. To be noted: route oral. In short, it runs like this: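 SHR received two 50 mg/kg doses 18 h apart as suspensions in a 5% PEG 400, 1% methocel vehicle. DA and NE were then assayed in mesenteric artery. The percent change in DA/NE ratio (±SEM) was expressed relative to vehicle-dosed controls.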

Assay [5] deals with T1, Dopamine beta-hydroxylase. In words: Inhibition of Dopamine beta hydroxylase in spontaneously hypertensive rats; Value ranges from 0.4-1.1.
Assay [6] has as its target T1, Dopamine beta-hydroxylase.
Assay [7] deals with T1, Dopamine beta-hydroxylase. As to the kind of experiment: Inhibition of Dopamine beta hydroxylase in spontaneously hypertensive rats; Value ranges from 76-220.
The target of assay [8] is T1, Dopamine beta-hydroxylase. As to the kind of experiment: Inhibition of Dopamine beta hydroxylase in spontaneously hypertensive rats; Value ranges from 1.3-4.6.
Assay [9] deals with T1, Dopamine beta-hydroxylase. In words: Inhibition of Dopamine beta hydroxylase in spontaneously hypertensive rats; Value ranges from 21-35.
The target in assay [10] is T1, Dopamine beta-hydroxylase. As to the kind of experiment: Inhibition of Dopamine beta hydroxylase in spontaneously hypertensive rats; Value ranges from 89-121.

As usually defined, the IC50 is the concentration that gives 50% inhibition. Read a high IC50 as weaker potency. One may read the inhibition as the change of the read-out against control, counted positive when it falls.

In turn, `S=c1[nH]ccn1Cc1ccccc1` displayed an IC50 in assay [1] of 11 µM.
Take `Oc1ccc(Cn2ccnc2S)cn1`: the inhibition in assay [2] was 7%.
Same read-out and setting: next, `COc1ccc(Cn2ccnc2S)cn1`: 17%.
On to `Sc1nccn1Cc1ccncc1`, for which, in assay [3], the “Decrease in blood pressure” value turned out to be 38 mmHg. Besides, the Increase in [4] stood at 49%. This molecule returned an inhibition in [2] of 17%.
Turning to `CCCCc1ccc(C(=O)O)nc1` [FUSARIC ACID], in assay [3], the “Decrease in blood pressure” value was determined as 54 mmHg. In addition, the Increase in [4] came out at 80%. In assay [5], this molecule showed an IC50 of 0.7 µM.
For `Fc1cc(F)cc(Cn2cc[nH]c2=S)c1`, in [6], the IC50 came to 1.2 µM. The “Decrease in blood pressure” value in [3] came to 50 mmHg. Besides, the Increase in [4] was 407%.
`Sc1nccn1Cc1ccccn1` gave an IC50 in assay [7] of 131 µM. For the same molecule, in assay [3], the “Decrease in blood pressure” value turned out to be 35 mmHg. The Increase in assay [4] is 141%.
Turning to `Oc1ccc(Cn2cc[nH]c2=S)cc1`, the “Decrease in blood pressure” value in assay [3] is recorded as 22 mmHg. The Increase in [4] was 95%. The same molecule returned an IC50 in [8] of 2.6 µM.
As for `Oc1ccc(Cn2ccnc2S)nc1`, in [3], the “Decrease in blood pressure” value is 22 mmHg. In assay [9], this molecule gave an IC50 of 27 µM.
For the molecule `Sc1nccn1Cc1cccnc1`, in assay [3], the “Decrease in blood pressure” value is listed as 34 mmHg. This molecule also had an IC50 in assay [10] of 104 µM. For the same molecule, the Increase in assay [4] came out at 52%.
